Assays:
[1] = biological target: C-C chemokine receptor type 2 (Homo sapiens, UniProt P41597); assay: Binding affinity to CCR2 receptor (unknown origin)
[2] = AUC in rat at 10 mg/kg, po; format: ADME, organism-based; set-up: dose 10 mg/kg, route oral; settings: plasma
How it was run: (§1)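 Rat pharmacokinetics after a single oral dose of 10 mpk given in 0.5% methocel. Maximum plasma concentration and plasma exposure (AUC) were taken from the plasma concentration–time profile.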

[3] = Cmax in rat at 10 mg/kg, po; format: ADME, organism-based; set-up: dose 10 mg/kg, route oral; settings: in vivo; how it was run: as §1
[4] = biological target: Voltage-gated inwardly rectifying potassium channel KCNH2 (Homo sapiens, UniProt Q12809); assay: Binding affinity to human ERG
Chain of Voltage-gated inwardly rectifying potassium channel KCNH2 (Q12809 whole entry): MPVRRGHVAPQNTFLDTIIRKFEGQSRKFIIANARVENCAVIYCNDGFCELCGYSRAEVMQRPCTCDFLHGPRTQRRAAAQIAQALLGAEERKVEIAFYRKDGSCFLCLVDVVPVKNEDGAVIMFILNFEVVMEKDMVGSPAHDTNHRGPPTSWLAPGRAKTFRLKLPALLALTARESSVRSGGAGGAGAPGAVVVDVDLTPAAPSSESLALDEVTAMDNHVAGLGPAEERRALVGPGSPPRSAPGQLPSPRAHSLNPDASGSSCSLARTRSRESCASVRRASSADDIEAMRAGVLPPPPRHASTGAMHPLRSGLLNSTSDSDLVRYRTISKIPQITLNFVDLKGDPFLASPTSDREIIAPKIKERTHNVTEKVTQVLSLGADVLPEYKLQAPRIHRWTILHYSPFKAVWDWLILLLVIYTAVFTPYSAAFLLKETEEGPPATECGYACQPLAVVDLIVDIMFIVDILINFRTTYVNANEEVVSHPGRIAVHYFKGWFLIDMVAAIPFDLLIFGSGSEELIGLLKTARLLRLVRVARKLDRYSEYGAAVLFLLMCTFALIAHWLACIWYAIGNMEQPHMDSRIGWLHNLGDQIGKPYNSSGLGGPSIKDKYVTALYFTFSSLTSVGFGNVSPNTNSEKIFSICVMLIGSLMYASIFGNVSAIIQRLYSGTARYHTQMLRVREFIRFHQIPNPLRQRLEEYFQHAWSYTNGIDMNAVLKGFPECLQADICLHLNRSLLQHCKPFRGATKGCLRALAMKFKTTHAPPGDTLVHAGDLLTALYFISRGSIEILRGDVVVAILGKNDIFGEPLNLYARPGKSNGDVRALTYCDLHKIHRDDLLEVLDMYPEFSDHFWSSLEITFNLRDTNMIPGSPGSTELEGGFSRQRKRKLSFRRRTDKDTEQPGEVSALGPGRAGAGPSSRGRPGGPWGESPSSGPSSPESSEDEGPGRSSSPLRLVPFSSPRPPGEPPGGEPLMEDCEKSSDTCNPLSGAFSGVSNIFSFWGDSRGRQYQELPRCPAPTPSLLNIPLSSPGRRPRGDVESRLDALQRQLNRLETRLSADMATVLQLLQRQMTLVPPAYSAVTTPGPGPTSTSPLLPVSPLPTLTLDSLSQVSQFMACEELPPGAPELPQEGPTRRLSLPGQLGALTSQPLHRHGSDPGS

hERG (KCNH2) = hERG (KCNH2) (Homo sapiens, UniProt Q12809); assay: Inhibition of human ERG at 3 uM by patchxpress assay
Chain of hERG (KCNH2) (Q12809 whole entry): as above

Chain of C-C chemokine receptor type 2 (P41597 whole entry): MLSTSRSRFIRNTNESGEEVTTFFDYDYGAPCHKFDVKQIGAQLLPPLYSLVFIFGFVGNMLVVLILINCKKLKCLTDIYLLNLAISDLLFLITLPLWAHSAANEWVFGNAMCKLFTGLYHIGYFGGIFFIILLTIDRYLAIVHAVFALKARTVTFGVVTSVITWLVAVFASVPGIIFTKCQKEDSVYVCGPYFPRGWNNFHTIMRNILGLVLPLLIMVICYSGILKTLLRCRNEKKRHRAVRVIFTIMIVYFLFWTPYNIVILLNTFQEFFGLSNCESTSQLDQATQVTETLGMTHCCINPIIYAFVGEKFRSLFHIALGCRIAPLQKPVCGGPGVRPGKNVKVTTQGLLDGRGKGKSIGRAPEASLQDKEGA

SMILES	IC50 [1]	AUC [2]	Cmax [3]	IC50 [4]	inhibition at 3 µM (hERG (KCNH2))
COC1COCCC1N[C@@H]1C[C@H]2CN(C(N)=O)C[C@@]2(C(=O)N2CCc3ncc(C(F)(F)F)cc3C2)C1 (mixture of isomers)	64 nM	74 ng·h/mL	70.6 ng/mL	> 50000 nM	–
COC1COCCC1N[C@@H]1C[C@H]2CN(C(=O)NC(C)C)C[C@@]2(C(=O)N2CCc3ncc(C(F)(F)F)cc3C2)C1 (mixture of isomers)	410 nM	–	–	> 50000 nM	–
COC1COCCC1N[C@@H]1C[C@H]2CN(C(=O)NCc3ccccc3)C[C@@]2(C(=O)N2CCc3ncc(C(F)(F)F)cc3C2)C1 (mixture of isomers)	57 nM	–	–	> 50000 nM	–
COC1COCCC1N[C@@H]1C[C@H]2CN(C(=O)Oc3ccccc3)C[C@@]2(C(=O)N2CCc3ncc(C(F)(F)F)cc3C2)C1 (mixture of isomers)	560 nM	–	–	> 50000 nM	–
COC1COCCC1N[C@@H]1C[C@H]2CN(C(=O)OCC(C)C)C[C@@]2(C(=O)N2CCc3ncc(C(F)(F)F)cc3C2)C1 (mixture of isomers)	35 nM	–	–	> 50000 nM	–
COC1COCCC1N[C@@H]1C[C@H]2CN(C(=O)OCC3CCOCC3)C[C@@]2(C(=O)N2CCc3ncc(C(F)(F)F)cc3C2)C1 (mixture of isomers)	32 nM	–	–	–	–
COC1COCCC1N[C@@H]1C[C@H]2CN(C(=O)OCCNC(C)=O)C[C@@]2(C(=O)N2CCc3ncc(C(F)(F)F)cc3C2)C1 (mixture of isomers)	45 nM	–	–	> 50000 nM	–
COC1COCCC1N[C@@H]1C[C@H]2CNC[C@@]2(C(=O)N2CCc3ncc(C(F)(F)F)cc3C2)C1 (mixture of isomers)	–	–	–	> 50000 nM	–
COC1COCCC1N[C@@H]1C[C@H]2CN(C)C[C@@]2(C(=O)N2CCc3ncc(C(F)(F)F)cc3C2)C1 (mixture of isomers)	–	–	–	> 50000 nM	–
CCN1C[C@@H]2C[C@@H](NC3CCOCC3OC)C[C@]2(C(=O)N2CCc3ncc(C(F)(F)F)cc3C2)C1 (mixture of isomers)	629 nM	–	–	42600 nM	–
COC1COCCC1N[C@@H]1C[C@H]2CN(c3nccs3)C[C@@]2(C(=O)N2CCc3ncc(C(F)(F)F)cc3C2)C1 (mixture of isomers)	152 nM	–	–	> 50000 nM	–
COC1COCCC1N[C@@H]1C[C@H]2CN(C(C)=O)C[C@@]2(C(=O)N2CCc3ncc(C(F)(F)F)cc3C2)C1 (mixture of isomers)	395 nM	–	–	> 50000 nM	–
COC1COCCC1N[C@@H]1C[C@H]2CN(C(=O)/C=C/c3ccccc3)C[C@@]2(C(=O)N2CCc3ncc(C(F)(F)F)cc3C2)C1 (mixture of isomers)	–	–	–	24100 nM	–
COC1COCCC1N[C@@H]1C[C@H]2CN(C(=O)C#CC3CC3)C[C@@]2(C(=O)N2CCc3ncc(C(F)(F)F)cc3C2)C1 (mixture of isomers)	87 nM	–	–	49600 nM	–

Further compounds by falling IC50 [1], results first:

IC50 [1]	AUC [2]	Cmax [3]	SMILES	IC50 [4]	inhibition at 3 µM (hERG (KCNH2))
1210 nM	–	–	COC1COCCC1N[C@@H]1C[C@H]2CN(C(C)C)C[C@@]2(C(=O)N2CCc3ncc(C(F)(F)F)cc3C2)C1 (mixture of isomers)	> 50000 nM	–
410 nM	–	–	COC(=O)N1C[C@@H]2C[C@@H](NC3CCOCC3OC)C[C@]2(C(=O)N2CCc3ncc(C(F)(F)F)cc3C2)C1 (mixture of isomers)	> 50000 nM	–
180 nM	–	–	COC1COCCC1N[C@@H]1C[C@H]2CN(C3CC3)C[C@@]2(C(=O)N2CCc3ncc(C(F)(F)F)cc3C2)C1 (mixture of isomers)	–	–
126 nM	–	–	COC1COCCC1N[C@@H]1C[C@H]2CN(C3COC3)C[C@@]2(C(=O)N2CCc3ncc(C(F)(F)F)cc3C2)C1 (mixture of isomers)	> 50000 nM	–
118 nM	–	–	COC1COCCC1N[C@@H]1C[C@H]2CN(C(=O)OCc3ccccc3)C[C@@]2(C(=O)N2CCc3ncc(C(F)(F)F)cc3C2)C1 (mixture of isomers)	> 50000 nM	–
82 nM	–	–	COCCOC(=O)N1C[C@@H]2C[C@@H](NC3CCOCC3OC)C[C@]2(C(=O)N2CCc3ncc(C(F)(F)F)cc3C2)C1 (mixture of isomers)	> 50000 nM	–
77 nM	–	–	CNC(=O)N1C[C@@H]2C[C@@H](NC3CCOCC3OC)C[C@]2(C(=O)N2CCc3ncc(C(F)(F)F)cc3C2)C1 (mixture of isomers)	> 50000 nM	–
68 nM	–	–	COC1COCCC1N[C@@H]1C[C@H]2CN(C(=O)/C=C/C(C)(C)C)C[C@@]2(C(=O)N2CCc3ncc(C(F)(F)F)cc3C2)C1 (mixture of isomers)	> 50000 nM	–
62 nM	–	–	COC1COCCC1N[C@@H]1C[C@H]2CN(c3ccccc3)C[C@@]2(C(=O)N2CCc3ncc(C(F)(F)F)cc3C2)C1 (mixture of isomers)	22900 nM	–
59 nM	–	–	COC1COCCC1N[C@@H]1C[C@H]2CN(C(=O)OCC(C)(C)C)C[C@@]2(C(=O)N2CCc3ncc(C(F)(F)F)cc3C2)C1 (mixture of isomers)	> 50000 nM	–
41 nM	–	–	COC1COCCC1N[C@@H]1C[C@H]2CN(C(=O)OCCN3CCOCC3)C[C@@]2(C(=O)N2CCc3ncc(C(F)(F)F)cc3C2)C1 (mixture of isomers)	> 50000 nM	–
37 nM	–	–	COC1COCCC1N[C@@H]1C[C@H]2CN(/C(N)=N\C#N)C[C@@]2(C(=O)N2CCc3ncc(C(F)(F)F)cc3C2)C1 (mixture of isomers)	> 50000 nM	–
33 nM	–	–	COC1COCCC1N[C@@H]1C[C@H]2CN(C(=O)OCCN3CCCC3)C[C@@]2(C(=O)N2CCc3ncc(C(F)(F)F)cc3C2)C1 (mixture of isomers)	> 50000 nM	–
31 nM	427 ng·h/mL	145 ng/mL	COC1COCCC1N[C@@H]1C[C@H]2CN(C(=O)OCCC3CCOCC3)C[C@@]2(C(=O)N2CCc3ncc(C(F)(F)F)cc3C2)C1 (mixture of isomers)	> 50000 nM	7.3%
